Tested on: HEK-293T
Experiment: Multiplex assay against HEK293T;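 on Population Tubulin-Different-Phenotype (%): share of the cells with healthy nuclei that show this phenotype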
Type: toxicity, cell-based
Settings: human
Summary of the method: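 Cells stained live at seeding with Hoechst33342, BioTracker Green Microtubule Cytoskeleton Dye, MitoTracker Red and Annexin V Alexa Fluor 680 were imaged on a CQ1 microscope at 37°C and 5% CO2 after compound addition. Their classification by CellPathfinder machine-learning gating ran from Hoechst high-intensity objects versus normal cells, to healthy, pyknosed or fragmented nuclei among normal cells, to mitotic or apoptotic among pyknosed cells. Tubulin, mitochondrial-mass and membrane-permeability phenotypes are per cents of healthy-nucleus cells.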

[1] = 12 h, 1 µM, compound concentration 1 uM, replicate 1
[2] = 12 h, 1 µM, compound concentration 1 uM, replicate 2
[3] = 12 h, 10 µM, compound concentration 10 uM, replicate 1
[4] = 12 h, 10 µM, compound concentration 10 uM, replicate 2
[5] = 24 h, 1 µM, compound concentration 1 uM, replicate 1
[6] = 24 h, 1 µM, compound concentration 1 uM, replicate 2
[7] = 24 h, 10 µM, compound concentration 10 uM, replicate 1
[8] = 24 h, 10 µM, compound concentration 10 uM, replicate 2

Cc1c(Nc2ccc(S(=O)(=O)N3CCN(C)CC3)cc2F)nc2ccc(Nc3cnn(C4CC4)c3)cn2c1=O
Population Apoptotic (%) [1]: 17%
Population Fragmented Nuclei (%) [1]: 13%
Population Healthy Nuclei (%) [1]: 52%
Population Hoechst High Intensity Objects (%) [1]: 16%
Population Membrane Permeable-Phenotype (%) [1]: 15%
Population Mitochondria Different-Phenotype (%) [1]: 11%
Population Mitotic Cells (%) [1]: 82%
Population Normal (%) [1]: 83%
Population Pyknosed Nuclei (%) [1]: 33%
Population Tubulin-Different-Phenotype (%) [1]: 47%
Total Cell Count [1]: 566
Population Apoptotic (%) [2]: 11%
Population Fragmented Nuclei (%) [2]: 3%
Population Healthy Nuclei (%) [2]: 83%
Population Hoechst High Intensity Objects (%) [2]: 3%
Population Membrane Permeable-Phenotype (%) [2]: 14%
Population Mitochondria Different-Phenotype (%) [2]: 29%
Population Mitotic Cells (%) [2]: 88%
Population Normal (%) [2]: 96%
Population Pyknosed Nuclei (%) [2]: 12%
Population Tubulin-Different-Phenotype (%) [2]: 73%
Total Cell Count [2]: 888
Population Apoptotic (%) [3]: 17%
Population Fragmented Nuclei (%) [3]: 11%
Population Healthy Nuclei (%) [3]: 73%
Population Hoechst High Intensity Objects (%) [3]: 8%
Population Membrane Permeable-Phenotype (%) [3]: 4%
Population Mitochondria Different-Phenotype (%) [3]: 4%
Population Mitotic Cells (%) [3]: 82%
Population Normal (%) [3]: 91%
Population Pyknosed Nuclei (%) [3]: 15%
Population Tubulin-Different-Phenotype (%) [3]: 4%
Total Cell Count [3]: 791
Population Apoptotic (%) [4]: 4%
Population Fragmented Nuclei (%) [4]: 6%
Population Healthy Nuclei (%) [4]: 89%
Population Hoechst High Intensity Objects (%) [4]: 2%
Population Membrane Permeable-Phenotype (%) [4]: 2%
Population Mitochondria Different-Phenotype (%) [4]: 10%
Population Mitotic Cells (%) [4]: 95%
Population Normal (%) [4]: 97%
Population Pyknosed Nuclei (%) [4]: 4%
Population Tubulin-Different-Phenotype (%) [4]: 7%
Total Cell Count [4]: 1683
Population Apoptotic (%) [5]: 27%
Population Fragmented Nuclei (%) [5]: 16%
Population Healthy Nuclei (%) [5]: 60%
Population Hoechst High Intensity Objects (%) [5]: 11%
Population Membrane Permeable-Phenotype (%) [5]: 21%
Population Mitochondria Different-Phenotype (%) [5]: 9%
Population Mitotic Cells (%) [5]: 72%
Population Normal (%) [5]: 88%
Population Pyknosed Nuclei (%) [5]: 23%
Population Tubulin-Different-Phenotype (%) [5]: 65%
Total Cell Count [5]: 536
Population Apoptotic (%) [6]: 12%
Population Fragmented Nuclei (%) [6]: 6%
Population Healthy Nuclei (%) [6]: 85%
Population Hoechst High Intensity Objects (%) [6]: 5%
Population Mitochondria Different-Phenotype (%) [6]: 16%
Population Mitotic Cells (%) [6]: 87%
Population Normal (%) [6]: 94%
Population Pyknosed Nuclei (%) [6]: 7%
Population Tubulin-Different-Phenotype (%) [6]: 83%
Total Cell Count [6]: 1100
Population Apoptotic (%) [7]: 16%
Population Fragmented Nuclei (%) [7]: 8%
Population Healthy Nuclei (%) [7]: 85%
Population Hoechst High Intensity Objects (%) [7]: 4%
Population Membrane Permeable-Phenotype (%) [7]: 9%
Population Mitochondria Different-Phenotype (%) [7]: 3%
Population Mitotic Cells (%) [7]: 83%
Population Normal (%) [7]: 95%
Population Pyknosed Nuclei (%) [7]: 6%
Population Tubulin-Different-Phenotype (%) [7]: 8%
Total Cell Count [7]: 922
Population Apoptotic (%) [8]: 0%
Population Fragmented Nuclei (%) [8]: 18%
Population Healthy Nuclei (%) [8]: 79%
Population Hoechst High Intensity Objects (%) [8]: 3%
Population Membrane Permeable-Phenotype (%) [8]: 7%
Population Mitochondria Different-Phenotype (%) [8]: 2%
Population Mitotic Cells (%) [8]: 100%
Population Normal (%) [8]: 96%
Population Pyknosed Nuclei (%) [8]: 2%
Population Tubulin-Different-Phenotype (%) [8]: 10%
Total Cell Count [8]: 2721

Reference: ChEMBL document CHEMBL4689842, “EUbOPEN Chemogenomics Library wave 1” (2021)
